From ChEMBL document CHEMBL4477233, “Discovery of novel TAOK2 inhibitor scaffolds from high-throughput screening” (Bioorg Med Chem Lett, 2016)
Calls of active or inactive are those of the source. No cut-off for these calls is given here.

What was measured:
[1] = molecular target: T1, Serine/threonine-protein kinase TAO2 (Rattus norvegicus) (UniProt Q9JLS3); experiment: Binding affinity to rat TAOK2 (1 to 320 residues) expressed in Baculovirus/insect cell expression system assessed as change in melting temperature at 1 uM by SYPRO orange dye-based DSF analysis
T1 sequence (whole entry): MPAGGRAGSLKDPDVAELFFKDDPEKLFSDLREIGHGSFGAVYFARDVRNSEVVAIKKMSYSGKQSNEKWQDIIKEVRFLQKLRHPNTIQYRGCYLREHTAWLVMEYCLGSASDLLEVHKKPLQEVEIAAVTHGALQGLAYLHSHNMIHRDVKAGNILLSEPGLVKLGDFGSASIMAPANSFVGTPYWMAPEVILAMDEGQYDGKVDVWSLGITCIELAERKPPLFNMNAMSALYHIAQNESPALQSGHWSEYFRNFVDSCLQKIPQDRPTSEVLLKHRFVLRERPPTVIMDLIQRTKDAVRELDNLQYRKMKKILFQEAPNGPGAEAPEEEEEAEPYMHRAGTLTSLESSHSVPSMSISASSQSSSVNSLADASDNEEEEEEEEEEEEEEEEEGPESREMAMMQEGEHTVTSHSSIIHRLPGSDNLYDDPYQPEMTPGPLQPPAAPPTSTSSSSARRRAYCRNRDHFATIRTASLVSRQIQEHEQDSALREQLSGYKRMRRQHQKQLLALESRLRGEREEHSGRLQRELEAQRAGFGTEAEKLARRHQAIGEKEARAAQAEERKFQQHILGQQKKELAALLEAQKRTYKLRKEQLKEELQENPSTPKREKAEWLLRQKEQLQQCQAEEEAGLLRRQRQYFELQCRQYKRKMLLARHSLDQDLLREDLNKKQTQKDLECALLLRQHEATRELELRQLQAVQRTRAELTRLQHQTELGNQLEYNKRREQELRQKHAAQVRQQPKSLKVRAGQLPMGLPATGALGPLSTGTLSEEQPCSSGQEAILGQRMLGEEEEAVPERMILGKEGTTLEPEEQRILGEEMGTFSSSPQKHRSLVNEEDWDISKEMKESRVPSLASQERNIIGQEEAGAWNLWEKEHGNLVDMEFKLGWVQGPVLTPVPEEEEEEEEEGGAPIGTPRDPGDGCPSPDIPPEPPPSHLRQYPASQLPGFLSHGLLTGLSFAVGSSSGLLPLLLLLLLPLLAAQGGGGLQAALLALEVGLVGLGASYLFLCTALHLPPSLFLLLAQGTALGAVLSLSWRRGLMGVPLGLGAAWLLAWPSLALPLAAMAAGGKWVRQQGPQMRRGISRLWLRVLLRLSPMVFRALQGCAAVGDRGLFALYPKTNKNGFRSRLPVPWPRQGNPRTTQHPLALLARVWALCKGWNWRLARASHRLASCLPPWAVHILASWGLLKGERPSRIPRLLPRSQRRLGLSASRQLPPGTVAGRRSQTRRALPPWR
Procedure, shortened: (§1)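 Differential scanning fluorimetry: each compound's melting-temperature shift (ΔTm, °C) was measured on the kinase protein. Compounds giving a TAOK2 ΔTm above 0.5 °C were also run against p38 and ASK1. Selectivity (ΔΔTm) was taken as the TAOK2 ΔTm minus the p38 or ASK1 ΔTm.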

[2] = molecular target: T2, Serine/threonine-protein kinase TAO2 (Homo sapiens) (UniProt Q9UL54); experiment: Inhibition of TAOK2 in human U2OS cells assessed as inhibition of cellular autophagy measured as GFP-LC3 accumulation at 50 uM after 24 hrs by flow cytometric analysis; assay type: cell-based
T2 sequence (whole entry): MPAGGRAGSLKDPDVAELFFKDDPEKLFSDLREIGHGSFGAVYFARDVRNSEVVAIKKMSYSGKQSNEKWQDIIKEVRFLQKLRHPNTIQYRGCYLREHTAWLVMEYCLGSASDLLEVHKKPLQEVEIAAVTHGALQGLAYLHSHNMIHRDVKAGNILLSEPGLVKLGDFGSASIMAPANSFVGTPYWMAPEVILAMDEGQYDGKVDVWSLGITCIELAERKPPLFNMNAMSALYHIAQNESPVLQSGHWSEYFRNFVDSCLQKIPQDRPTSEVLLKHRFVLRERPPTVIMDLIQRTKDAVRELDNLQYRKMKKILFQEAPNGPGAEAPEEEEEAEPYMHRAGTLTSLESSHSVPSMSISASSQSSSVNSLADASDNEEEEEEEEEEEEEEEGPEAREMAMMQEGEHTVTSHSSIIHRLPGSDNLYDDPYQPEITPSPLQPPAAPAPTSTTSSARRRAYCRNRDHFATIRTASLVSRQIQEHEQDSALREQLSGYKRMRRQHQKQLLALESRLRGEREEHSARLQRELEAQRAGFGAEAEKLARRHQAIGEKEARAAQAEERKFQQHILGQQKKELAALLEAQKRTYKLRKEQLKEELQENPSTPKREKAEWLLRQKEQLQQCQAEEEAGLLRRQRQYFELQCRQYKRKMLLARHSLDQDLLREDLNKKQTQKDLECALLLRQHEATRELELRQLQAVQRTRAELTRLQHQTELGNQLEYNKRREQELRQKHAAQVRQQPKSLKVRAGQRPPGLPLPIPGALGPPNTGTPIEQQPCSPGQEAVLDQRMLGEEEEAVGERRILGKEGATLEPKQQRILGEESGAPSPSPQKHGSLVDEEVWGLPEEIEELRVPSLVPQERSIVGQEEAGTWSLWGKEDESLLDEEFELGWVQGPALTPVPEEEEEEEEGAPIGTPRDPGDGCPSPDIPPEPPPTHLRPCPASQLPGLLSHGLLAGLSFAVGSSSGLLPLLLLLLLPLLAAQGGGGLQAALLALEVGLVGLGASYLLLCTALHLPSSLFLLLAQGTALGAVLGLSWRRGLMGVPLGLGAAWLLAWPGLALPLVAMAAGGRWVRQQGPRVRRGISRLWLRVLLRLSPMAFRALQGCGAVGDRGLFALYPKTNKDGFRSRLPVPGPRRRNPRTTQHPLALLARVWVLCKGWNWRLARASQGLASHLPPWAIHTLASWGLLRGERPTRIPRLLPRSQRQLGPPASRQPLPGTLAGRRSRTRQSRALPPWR
Procedure, shortened: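 U2OS cells stably expressing GFP–LC3 were exposed to compound at 50 µM in the medium for 24 h. GFP fluorescence was read by flow cytometry. The median value from 20,000 cells per condition was normalized to DMSO vehicle within each experiment. Data are mean + SD of >2 independent experiments, compared with vehicle by unpaired t test.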

[3] = molecular target: MAP kinase p38 (Homo sapiens) (UniProt O15264+Q15759+Q16539+P53778); experiment: Binding affinity to p38 (unknown origin) assessed as change in melting temperature at 1 uM by SYPRO orange dye-based DSF analysis; assay type: protein assay; procedure, shortened: as §1
[4] = molecular target: T3, Serine/threonine-protein kinase TAO2 (Rattus norvegicus, UniProt Q9JLS3); experiment: Inhibition of rat TAOK2 (1 to 320 residues) expressed in Baculovirus/insect cell expression system assessed as remaining activity using MBP as substrate and [32P]ATP measured after 10 mins by Kinase-Glo assay
T3 sequence (Q9JLS3 whole entry): T1 sequence (whole entry)

| Compound | ΔTm [1] [°C] | inhibition [2] | ΔTm [3] [°C] | IC50 [4] [µM] |
| --- | --- | --- | --- | --- |
| CCC(=O)Nc1nc(C)c(-c2csc(Nc3cc(OC)ccc3OC)n2)s1 | 3 | Active | 2.8 | – |
| c1cc2[nH]c3c(c2c2nonc12)CCCC3 | 1.2 | Active | 2 | 3 |
| Cc1ccc(NCCCC(=O)N/N=C/c2cc(Br)cc(Br)c2O)cc1 | 1.6 | Active | 1.3 | 6 |

Now from value to molecule:

| ΔTm [1] [°C] | inhibition [2] | ΔTm [3] [°C] | IC50 [4] [µM] | Compound |
| --- | --- | --- | --- | --- |
| 1.6 | Active | 2.2 | 2 | O=C(NCC1COc2ccccc2O1)c1ccc(NC(=O)c2ccco2)cc1 (stereo not given) |
| 0.7 | Active | 0 | 5 | Cc1ccc(C(=O)CSc2nnc(-c3ccncc3)[nH]2)c(C)c1 |
| 2 | Active | 2 | 1.3 to 1.4 | CCOCCCn1c(=S)[nH]c2cc(C(=O)NCC3COc4ccccc4O3)ccc2c1=O (stereo not given) |
| 1.3 | Active | 2 | – | CS(=O)(=O)c1ccc2nc(NC(=O)CCCOc3ccc(Cl)cc3)sc2c1 |
| 2.2 | Active | 1.5 | 3 | O=C(O)c1cc(-c2ccc(-c3ccccc3[N+](=O)[O-])o2)nc2ccc3ccccc3c12 |
